Holding throughout (type): functional
The subject of one assay is Candida parapsilosis. In words: Antifungal activity against Candida parapsilosis 22019 after 24 hrs by spectrophotometric analysis. Particulars: Lodderomyces parapsilosis, 22019, 24 h. In a few lines:
(§1)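 Broth microdilution in RPMI 1640, inoculum 5×10^3 CFU/mL, compounds from 6.4 mg/mL DMSO stocks, 35 ℃ for 24 h. Growth read as OD600; MIC80 taken as lowest concentration giving 80% growth inhibition. Triplicate.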

For a further assay, the system named is Nakaseomyces glabratus. In words: Antifungal activity against Candida glabrata 537 after 24 hrs by spectrophotometric analysis. The following applies: Nakaseomyces glabratus, 537, 24 h. In a few lines: as §1
Another assay relates to Nannizzia gypsea. In words: Antifungal activity against Microsporum gypseum Cmccfmza after 24 hrs by spectrophotometric analysis. In outline: as §1
The next assay deals with Trichophyton rubrum. In words: Antifungal activity against Trichophyton rubrum Cmccftla after 24 hrs by spectrophotometric analysis. In outline:
as §1

For a further assay, the system named is Cryptococcus neoformans. In words: Antifungal activity against Cryptococcus neoformans 32609 after 24 hrs by spectrophotometric analysis. Particulars: Cryptococcus neoformans, 32609, 24 h. In outline:
as §1

The subject of a further assay is Aspergillus fumigatus. In words: Antifungal activity against Aspergillus fumigatus 07544 after 24 hrs by spectrophotometric analysis. Particulars: Aspergillus fumigatus, 07544, 24 h. In a few lines: as §1
The test system of the next assay is Candida albicans. In words: Antifungal activity against Candida albicans SC5314 after 24 hrs by spectrophotometric analysis. The following applies: SC5314, 24 h. In outline: as §1

In brackets after ≈: the same amount, converted by molar mass.

With `Cc1ccnc2c1C(=O)c1ccn(C)c1C2=O`, the MIC80 against Candida parapsilosis, against Nakaseomyces glabratus, in the assay on Nannizzia gypsea, in the assay with Trichophyton rubrum, in the assay with Cryptococcus neoformans and in the assay on Aspergillus fumigatus was more than 64 µg/mL throughout. In addition, the MIC80 with Candida albicans was more than 64 µg/mL.

As to `Cc1ccnc2c1C(=O)C1=C(OC(C)(C)C1)C2=O`, the MIC80 is more than 64 µg/mL against Candida parapsilosis; 16 µg/mL (≈ 65.8 µM) against Nakaseomyces glabratus; more than 64 µg/mL against Nannizzia gypsea; 64 µg/mL (≈ 263 µM) with Trichophyton rubrum; more than 64 µg/mL against Cryptococcus neoformans; 64 µg/mL (≈ 263 µM) in the assay with Aspergillus fumigatus. In the assay with Candida albicans, this compound yielded an MIC80 of more than 64 µg/mL.

For the compound `O=C1c2cc([N+](=O)[O-])sc2C(=O)c2c(C3CCNCC3)ccnc21`, the MIC80 in the assay on Candida parapsilosis was more than 64 µg/mL; against Nakaseomyces glabratus, more than 64 µg/mL; against Nannizzia gypsea it was 64 µg/mL (≈ 186 µM); against Trichophyton rubrum it was more than 64 µg/mL; with Cryptococcus neoformans, 32 µg/mL (≈ 93.2 µM); against Aspergillus fumigatus, more than 64 µg/mL. In addition, the MIC80 in the assay with Candida albicans was more than 64 µg/mL.

Take `CCOC(=O)c1ccnc2c1C(=O)c1sc([N+](=O)[O-])cc1C2=O`: the MIC80 came to 4 µg/mL (≈ 12 µM) against Candida parapsilosis; 4 µg/mL (≈ 12 µM) against Nakaseomyces glabratus; 4 µg/mL (≈ 12 µM) with Nannizzia gypsea; 1 µg/mL (≈ 3.01 µM) with Trichophyton rubrum; 4 µg/mL (≈ 12 µM) against Cryptococcus neoformans; 8 µg/mL (≈ 24.1 µM) in the assay with Aspergillus fumigatus. In addition, the MIC80 against Candida albicans came out at 2 µg/mL (≈ 6.02 µM).

Take `Cc1ccnc2c1[C@H](O)c1sc([N+](=O)[O-])cc1[C@H]2O` (relative stereo): the MIC80 against Candida parapsilosis, against Nakaseomyces glabratus, in the assay on Nannizzia gypsea, with Trichophyton rubrum, in the assay on Cryptococcus neoformans and in the assay on Aspergillus fumigatus was more than 64 µg/mL throughout. Moreover, the MIC80 with Candida albicans was more than 64 µg/mL.

On to `O=Cc1ccnc2c1C(=O)c1sc([N+](=O)[O-])cc1C2=O`, for which the MIC80 was found to be 8 µg/mL (≈ 27.8 µM) with Candida parapsilosis; 0.125 µg/mL (≈ 0.434 µM) against Nakaseomyces glabratus; 2 µg/mL (≈ 6.94 µM) against Nannizzia gypsea; 1 µg/mL (≈ 3.47 µM) with Trichophyton rubrum; 8 µg/mL (≈ 27.8 µM) in the assay with Cryptococcus neoformans; 16 µg/mL (≈ 55.5 µM) in the assay with Aspergillus fumigatus. The compound further returned an MIC80 against Candida albicans of 4 µg/mL (≈ 13.9 µM).

Take `Cc1ccnc2c1C(=O)c1scc(N)c1C2=O`: the MIC80 in the assay with Candida parapsilosis, with Nakaseomyces glabratus, against Nannizzia gypsea, against Trichophyton rubrum, against Cryptococcus neoformans and in the assay on Aspergillus fumigatus was more than 64 µg/mL throughout. In the assay with Candida albicans, this compound had an MIC80 of 32 µg/mL (≈ 131 µM).

`CC(c1ccccc1)c1ccnc2c1C(=O)c1sc([N+](=O)[O-])cc1C2=O` (stereo not drawn): the MIC80 with Candida parapsilosis came to 4 µg/mL (≈ 11 µM); in the assay on Nakaseomyces glabratus, 8 µg/mL (≈ 22 µM); in the assay on Nannizzia gypsea, 1 µg/mL (≈ 2.74 µM); with Trichophyton rubrum it was 1 µg/mL (≈ 2.74 µM); in the assay with Cryptococcus neoformans, 0.5 µg/mL (≈ 1.37 µM); against Aspergillus fumigatus, 4 µg/mL (≈ 11 µM). This compound also displayed an MIC80 with Candida albicans of 4 µg/mL (≈ 11 µM).

`Cc1ccc(C(C)c2ccnc3c2C(=O)c2sc([N+](=O)[O-])cc2C3=O)o1` (stereo not drawn): the MIC80 against Candida parapsilosis was more than 64 µg/mL; in the assay with Nakaseomyces glabratus it was more than 64 µg/mL; with Nannizzia gypsea, 1 µg/mL (≈ 2.71 µM); against Trichophyton rubrum, 1 µg/mL (≈ 2.71 µM); against Cryptococcus neoformans, 0.25 µg/mL (≈ 0.679 µM); against Aspergillus fumigatus, 32 µg/mL (≈ 86.9 µM). The MIC80 in the assay with Candida albicans is more than 64 µg/mL.

As to `Cc1ccnc2c1C(=O)c1cn(C)cc1C2=O`, the MIC80 against Candida parapsilosis was more than 64 µg/mL; in the assay on Nakaseomyces glabratus, more than 64 µg/mL; against Nannizzia gypsea it was more than 64 µg/mL; in the assay on Trichophyton rubrum it was 64 µg/mL (≈ 283 µM); against Cryptococcus neoformans it was more than 64 µg/mL; against Aspergillus fumigatus, more than 64 µg/mL. The same compound showed an MIC80 with Candida albicans of more than 64 µg/mL.

In the case of `CCCc1cnc2c(c1)C(=O)c1sc([N+](=O)[O-])cc1C2=O`, the MIC80 against Candida parapsilosis came out at 4 µg/mL (≈ 13.2 µM); against Nakaseomyces glabratus, 4 µg/mL (≈ 13.2 µM); against Nannizzia gypsea it was 1 µg/mL (≈ 3.31 µM); in the assay with Trichophyton rubrum it was 1 µg/mL (≈ 3.31 µM); against Cryptococcus neoformans it was 0.5 µg/mL (≈ 1.65 µM); against Aspergillus fumigatus, 4 µg/mL (≈ 13.2 µM). Also, the MIC80 against Candida albicans was 2 µg/mL (≈ 6.62 µM).

For `CC(C)(C)c1cnc2c(c1)C(=O)c1sc([N+](=O)[O-])cc1C2=O`, the MIC80 stood at 4 µg/mL (≈ 12.6 µM) in the assay with Candida parapsilosis; 4 µg/mL (≈ 12.6 µM) against Nakaseomyces glabratus; 1 µg/mL (≈ 3.16 µM) in the assay with Nannizzia gypsea; 1 µg/mL (≈ 3.16 µM) against Trichophyton rubrum; 1 µg/mL (≈ 3.16 µM) with Cryptococcus neoformans; 4 µg/mL (≈ 12.6 µM) with Aspergillus fumigatus. The compound also returned an MIC80 against Candida albicans of 2 µg/mL (≈ 6.32 µM).

Turning to `CC(C)(C)OC(=O)/C=C/c1ccnc2c1C(=O)c1sc([N+](=O)[O-])cc1C2=O`, the MIC80 in the assay on Candida parapsilosis was 32 µg/mL (≈ 82.8 µM); in the assay with Nakaseomyces glabratus, more than 64 µg/mL; against Nannizzia gypsea, 4 µg/mL (≈ 10.4 µM); against Trichophyton rubrum, 8 µg/mL (≈ 20.7 µM); in the assay with Cryptococcus neoformans, 4 µg/mL (≈ 10.4 µM); against Aspergillus fumigatus, 32 µg/mL (≈ 82.8 µM). The compound also showed an MIC80 with Candida albicans of 16 µg/mL (≈ 41.4 µM).

Take `CCc1cnc2c(c1)C(=O)c1sc([N+](=O)[O-])cc1C2=O`: the MIC80 in the assay on Candida parapsilosis came out at 1 µg/mL (≈ 3.47 µM); with Nakaseomyces glabratus, 1 µg/mL (≈ 3.47 µM); with Nannizzia gypsea it was 0.25 µg/mL (≈ 0.867 µM); with Trichophyton rubrum, 0.5 µg/mL (≈ 1.73 µM); in the assay on Cryptococcus neoformans, 0.25 µg/mL (≈ 0.867 µM); with Aspergillus fumigatus, 2 µg/mL (≈ 6.94 µM). Also, in the assay on Candida albicans, the MIC80 stood at 0.5 µg/mL (≈ 1.73 µM).

The term MIC80 denotes the lowest concentration that inhibits either 80% of growth or 80% of the strains tested, depending on the study. The low end stands for higher susceptibility, the high end for lower susceptibility.
